High-throughput results deposited in PubChem by several laboratories.
PfM18AAP inh = blocks P. falciparum M18 aspartyl aminopeptidase; recombinant PfM18AAP, H-Glu-NHMec fluorogenic cleavage; inhibition, % at 7.35 µM; 1.2% of 290,000 active; AID 1822;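 active = inhibition above the campaign mean inhibition over all tested compounds plus 3 SD, cut at about 28% in these data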
core dimer inh = blocks dimerization of HCV core protein; inhibition, % at 5 µM; TR-FRET GST/Flag-core106 dimerization, 1536-well; 0.33% of 300,000 active;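 active = inhibition above the mean of all tested compounds plus 3 SD, set per screening campaign, cut at about 45% in these data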
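System: GST/Flag-tagged HCV core106 proteins. Incubation: compound-protein-antibody incubation 4 h at 22.5 °C. Technique: HTRF with 340 nm excitation, 617/671 nm emission. Medium: KF-containing HEPES buffer, pH 7.45, DTT, CHAPS, BSA. Read-out: inhibition (%) from 671 over 617 nm ratio. Also added: Eu(K)-anti-GST 90 ng/mL plus XL665-anti-Flag 1 µg/mL.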
EBNA-1 inhibitor = blocks EBNA-1 binding to DNA; EBNA-1 DNA binding, fluorescence polarization; inhibition, % at 14.8 µM; 0.34% of 300,000 active; in the data active = inhibition above about 28%
ALR inh = inhibitors of human sulfhydryl oxidase ALR; AID 485317; purified ALR, DTT oxidation, H2O2 HRP-luminol luminescence; inhibition, % (test concentration not listed); P55789; 3.8% of 290,000 active;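 active = mean replicate inhibition above about 79%, with every replicate also reaching it, limit read from the data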
Target sequence (P55789 whole entry, looked up): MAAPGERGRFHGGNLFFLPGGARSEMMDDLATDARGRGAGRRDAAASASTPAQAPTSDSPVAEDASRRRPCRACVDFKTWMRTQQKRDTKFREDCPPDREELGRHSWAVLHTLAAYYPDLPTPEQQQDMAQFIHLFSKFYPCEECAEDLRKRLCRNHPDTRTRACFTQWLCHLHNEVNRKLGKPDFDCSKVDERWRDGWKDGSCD
NS3 helicase inh = inhibitors of Hepatitis C virus NS3 helicase; NS3 helicase DNA unwinding, Cy5 molecular beacon fluorescence; inhibition, % at 10.9 µM; 0.56% of 290,000 active; AID 1800;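 active = inhibition above the mean of all tested compounds plus 3 SD, set per campaign, cut at about 35% in these data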
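Material: hepatitis C virus NS3 helicase domain fragment enzyme; measured by: Cy5 fluorescence, 0 and 60 min reads; control set: DMSO and thioflavine S; incubation: 60 min unwinding reaction at 25 °C after ATP addition; read-out basis: % inhibition from 60/0 min fluorescence ratio, DMSO 0%, thioflavine S 100%; repeats: singlicate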
ZTA DNA inh = counter-screen for EBNA-1 inhibitors: inhibitors of Epstein-Barr virus ZTA; ZTA-DNA binding, fluorescence polarization; inhibition, % at 11 µM; 0.15% of 320,000 active; P03206; in the data active = inhibition above about 33%
Target sequence (P03206 whole entry, looked up): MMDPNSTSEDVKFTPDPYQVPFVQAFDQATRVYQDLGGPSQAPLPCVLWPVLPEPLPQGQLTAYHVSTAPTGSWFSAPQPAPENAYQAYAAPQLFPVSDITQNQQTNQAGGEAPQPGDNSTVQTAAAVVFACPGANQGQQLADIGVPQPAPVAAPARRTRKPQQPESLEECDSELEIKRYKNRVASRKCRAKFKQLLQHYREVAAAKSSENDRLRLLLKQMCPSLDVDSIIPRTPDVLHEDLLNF
Of the large screens only hits and unclear results are named; the others gave an inactive call. Hits are enriched below; roughly 5.2% of the tested compounds scored in any of these assays.

COc1ccc(N2CCC(CNC(=O)Nc3ccc(OC)cc3OC)C2)cc1 (stereo not drawn)	ALR inh 85
COc1cc(/C=C/C(=O)OCC(=O)Nc2c(C)n(C)n(-c3ccccc3)c2=O)cc(OC)c1OC	none (no result: PfM18AAP inh, core dimer inh, EBNA-1 inhibitor, ALR inh, NS3 helicase inh)
Cc1ccc(OCCN(C)C(=O)C2CCC(=O)N(CCCN3CCOCC3)C2)cc1 (stereo not drawn)	none
COc1ccccc1N1C(=O)CC(N2CCN(c3ccc(F)cc3)CC2)C1=O (stereo not drawn)	ALR inh 97
CCOC(=O)NC(N(O)c1cccc(Cl)c1)C(Cl)(Cl)Cl (stereo not drawn)	PfM18AAP inh 31 (no result: ALR inh)
O=C(COc1ccc2ccc(=O)oc2c1)Nc1cccc(S(=O)(=O)N2CCCCC2)c1	none (no result: PfM18AAP inh, core dimer inh, EBNA-1 inhibitor, NS3 helicase inh)
COc1ccc(-c2nc(CS(=O)(=O)CC(=O)NCCc3ccccc3)c(C)o2)cc1	none
O=C(CCl)Oc1ccc2occ(C(=O)c3cccs3)c2c1	ALR inh 97.3
Cc1ccc(SCc2cc(=O)c3c(=O)n(-c4ccccc4)[nH]c3[nH]2)cc1	ALR inh 94
COc1cccc(/C=C2\SC(=S)N(NS(=O)(=O)c3ccc(C)cc3)C2=O)c1OC	ALR inh 90.6
O=C(NCC(c1cccnc1)N1CCN(c2ccc(F)cc2)CC1)c1ccco1 (stereo not drawn)	ALR inh 92
CCC(O)C1CCN(C(=O)c2ccc(OC3CCN(Cc4ccccn4)CC3)cc2)CC1 (stereo not drawn)	none
C/C(CC(=O)Nc1ccc(N(C)C)cc1)=N\NC(=O)c1ccc([N+](=O)[O-])cc1	ALR inh 95 (no result: core dimer inh, EBNA-1 inhibitor, ZTA DNA inh)
Cc1ccc(CNS(=O)(=O)NCc2ccc(Cl)cc2)cc1	none
Cc1cccc(/N=C/c2c(O)ccc3oc4c(c23)CCCC4)n1	none
Cc1ccsc1C(=O)OCC(=O)c1ccc(OC(F)F)cc1	none (no result: PfM18AAP inh, core dimer inh, EBNA-1 inhibitor, NS3 helicase inh)
COc1cccc(/C=C2\C(=O)C(=O)c3ccccc32)c1	ALR inh 99.7
Cc1ccccc1OCCC(=O)OCC(=O)c1c(N)n(CC(C)C)c(=O)n(C)c1=O	none (no result: ALR inh)
COc1ccc(C(=O)N/N=C/c2sc3ccccc3c2O)cc1	ALR inh 81.1
CCN1C(=O)[C@@H]2[C@H](C1=O)[C@@H]1C(=O)Nc3ccccc3C(=O)N1[C@@H]2c1cccc(Cl)c1	none (no result: ALR inh)
Cc1nnc(SCC(=O)NC(C)(C)C)n1NCc1ccc(N(C)C)cc1	ALR inh 81
CC(C)CSc1nnc2c(n1)[nH]c1ccccc12	none
CCc1nnc(SCC(=O)Nc2ccc(F)cc2)o1	none
Cn1nc(C(=O)OCC(=O)Nc2cc(Cl)ccc2C#N)c2ccccc2c1=O	none (no result: PfM18AAP inh, core dimer inh, EBNA-1 inhibitor, NS3 helicase inh)
Cc1ccc(NC(=O)Nc2ccon2)cc1Cl	none
C#Cc1ccc([C@@H]2C=C(C(=O)NCc3ccccc3)O[C@H](OCc3ccc(CO)cc3)C2)cc1	core dimer inh 47
CCCc1[nH]n(-c2nc3ccccc3s2)c(=O)c1C=NCC(C)C	none
CN(C)c1ccc(CN2CCCCCC2)cc1	none
Cc1ccc(CNS(=O)(=O)c2cc3c(cc2C)N(C)CCO3)cc1	ALR inh 89
CC(=O)Nc1ccc(C=NNc2ccc(S(=O)(=O)Nc3ccccc3C(=O)O)cc2[N+](=O)[O-])cc1	none (no result: PfM18AAP inh, core dimer inh, EBNA-1 inhibitor, NS3 helicase inh, ZTA DNA inh)
Cc1ccc(NC(=O)CSc2ncc(S(=O)(=O)c3ccccc3)c(=O)[nH]2)cc1C	ALR inh 100
Cc1nnc(Nc2ccc(C(=O)O)cc2)[nH]c1=O	none
Oc1c(Cl)cc(Cl)cc1C=Nc1ccc(N2CCOCC2)cc1	none
S=c1[nH]nc(-c2cc3c(s2)-c2ccccc2CC3)o1	ALR inh 97
Cc1ccc(Nc2nc(-c3ccc(C)cc3)c(CC(=O)O)s2)cc1	none (no result: ALR inh)
CCOc1cc(/C=N/NC(=O)CCc2n[nH]c(=O)[nH]c2=O)ccc1O	ALR inh 99.3
C(=C\c1nc2ccccc2[nH]1)/c1ccccc1	ALR inh 98
CN1CCN(C(=O)CCc2nc3ccccc3n2-c2ccccc2)CC1	none
CCOC(=O)N1CCN(C(=O)CCCn2c(=S)[nH]c3ccccc3c2=O)CC1	none
CCCCCN1CN(S(=O)(=O)c2cccs2)c2nc3ccccc3nc21	none
COc1ccc2nc(NC(=O)CSc3nccc(C)n3)sc2c1	none
Cc1ccc(C(=O)CCc2ccc(N)cc2)cc1	ALR inh 99
CC1=C(C)CC2C(C1)C(=O)c1ccc(Br)cc1S2(=O)=O (stereo not drawn)	none (no result: PfM18AAP inh, core dimer inh, EBNA-1 inhibitor, NS3 helicase inh)
COc1cccc(-c2noc(Cn3nc(C)c([N+](=O)[O-])c3C)n2)c1	ALR inh 92.4
COCCCNC(=O)Cn1cc(/C=C(\C#N)C(=O)NC2CC2)c2ccccc21	none
Oc1ccc(O)c2c1C1c3ccccc3C2c2ccccc21	PfM18AAP inh 81
CCOc1cc(C2C(C#N)=C(N)Oc3n[nH]c(-c4ccccc4)c32)ccc1O (stereo not drawn)	ALR inh 97
CCOC(=O)C(=NC1CCS(=O)(=O)C1)NNc1ccc(Br)cc1 (stereo not drawn)	ALR inh 99.3
CCN(CC)c1ccc(/C=N\N2CCN(Cc3ccc(C)cc3)CC2)cc1	ALR inh 98
Cc1nn(-c2ccccc2)c2[nH]c(=O)c(CNc3ccc(N4CCOCC4)cc3)cc12	ALR inh 96.7
COc1ccc([C@H]2[C@H](C(=O)C(C)(C)C)N3N=Cc4ccccc4C3C23C(=O)OC(C)(C)OC3=O)cc1 (stereo partly drawn)	ALR inh 95
Cc1ccc2c(CN3CCC(C(N)=O)CC3)cc(=O)oc2c1C	ALR inh 95
COc1cc(OC)c(/C=N/NC(=O)c2ccc(Cn3nc([N+](=O)[O-])cc3C)cc2)c(OC)c1	none
O=c1ccn(Cc2ccccc2)c2ccccc12	none (no result: PfM18AAP inh, ALR inh, NS3 helicase inh)
Cc1n[nH]c(=O)c2c(NC(=O)CSc3ccc(F)cc3)oc(C)c12	none (no result: PfM18AAP inh, ALR inh, NS3 helicase inh)
CN1CCc2c(sc(NC(=O)c3cc(Cl)sc3Cl)c2C(N)=O)C1	ALR inh 97
COc1cccc(C2C3=C(CCCC3=O)Nc3[nH]n(-c4ccccc4)c(=O)c32)c1 (stereo not drawn)	ALR inh 78.4
CCOC(=O)C(=NC(C)CC)NNc1ccc(Br)cc1 (stereo not drawn)	PfM18AAP inh 29.6, ALR inh 98.9
Cc1oc(-c2ccccc2F)nc1CS(=O)(=O)CC(=O)NCCCN1CC(C)CC(C)C1 (stereo not drawn)	none
CC(CCc1ccccc1)NC(=O)C(C)OC(=O)c1ccco1 (stereo not drawn)	none (no result: PfM18AAP inh, NS3 helicase inh)
CC(=O)Nc1ccc(OCC(=O)N2CCC(Cc3ccccc3)CC2)cc1	none
Nc1ccccc1Sc1ccccc1[N+](=O)[O-]	none (no result: ALR inh)
CSc1ccccc1C(=O)N(C)C(c1ccccc1)c1ccccc1	none
Cc1ccc(NC2CCCN(C(=O)CCC(=O)c3ccccc3)C2)cc1C (stereo not drawn)	none (no result: core dimer inh, EBNA-1 inhibitor, ALR inh, ZTA DNA inh)
